In ChEMBL document CHEMBL2440093, “Discovery of 2-aryl-8-hydroxy (or methoxy)-isoquinolin-1(2H)-ones as novel EGFR inhibitor by scaffold hopping” (Bioorg Med Chem, 2013) one finds IC50 data, which are given here for 20 molecules.

One experiment has as its system A549. Put plainly: Antiproliferative activity against human A549 cells after 72 hrs by MTT assay. The format is functional, cell-based. The following applies: A549, 72 h. For orientation: Tetrazolium assays rely on reduction of a dye to a coloured formazan, in cell work by metabolically active cells.
A further experiment has as its system A-431. The experiment can be described thus: Antiproliferative activity against human A431 cells after 72 hrs by MTT assay. The class given is functional, cell-based. As to conditions: A-431, 72 h. Put shortly: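 A431 cells seeded in 96-well plates and held 24 h at 37 °C before exposure, with cell numbers set so controls stay in exponential growth. Compounds at final 100.0, 10.0, 1.0 and 0.1 μM for 72 h. MTT (5 mg/ml in PBS) added for 4 h, formazan pelleted and dissolved in DMSO, OD 570 nm. Three experiments in triplicate; IC50 from inhibition ratios.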

The target of experiment [1] is Epidermal growth factor receptor (Homo sapiens, UniProt P00533). Put plainly: Inhibition of EGFR in shed membrane vesicles of human A431 cells using poly-Glu-Tyr as substrate after 30 mins by ELISA. The class given is cell membranes, A-431. In general terms: An ELISA detects its analyte on a solid surface through an enzyme-linked reagent.
Chain of Epidermal growth factor receptor (P00533 whole entry): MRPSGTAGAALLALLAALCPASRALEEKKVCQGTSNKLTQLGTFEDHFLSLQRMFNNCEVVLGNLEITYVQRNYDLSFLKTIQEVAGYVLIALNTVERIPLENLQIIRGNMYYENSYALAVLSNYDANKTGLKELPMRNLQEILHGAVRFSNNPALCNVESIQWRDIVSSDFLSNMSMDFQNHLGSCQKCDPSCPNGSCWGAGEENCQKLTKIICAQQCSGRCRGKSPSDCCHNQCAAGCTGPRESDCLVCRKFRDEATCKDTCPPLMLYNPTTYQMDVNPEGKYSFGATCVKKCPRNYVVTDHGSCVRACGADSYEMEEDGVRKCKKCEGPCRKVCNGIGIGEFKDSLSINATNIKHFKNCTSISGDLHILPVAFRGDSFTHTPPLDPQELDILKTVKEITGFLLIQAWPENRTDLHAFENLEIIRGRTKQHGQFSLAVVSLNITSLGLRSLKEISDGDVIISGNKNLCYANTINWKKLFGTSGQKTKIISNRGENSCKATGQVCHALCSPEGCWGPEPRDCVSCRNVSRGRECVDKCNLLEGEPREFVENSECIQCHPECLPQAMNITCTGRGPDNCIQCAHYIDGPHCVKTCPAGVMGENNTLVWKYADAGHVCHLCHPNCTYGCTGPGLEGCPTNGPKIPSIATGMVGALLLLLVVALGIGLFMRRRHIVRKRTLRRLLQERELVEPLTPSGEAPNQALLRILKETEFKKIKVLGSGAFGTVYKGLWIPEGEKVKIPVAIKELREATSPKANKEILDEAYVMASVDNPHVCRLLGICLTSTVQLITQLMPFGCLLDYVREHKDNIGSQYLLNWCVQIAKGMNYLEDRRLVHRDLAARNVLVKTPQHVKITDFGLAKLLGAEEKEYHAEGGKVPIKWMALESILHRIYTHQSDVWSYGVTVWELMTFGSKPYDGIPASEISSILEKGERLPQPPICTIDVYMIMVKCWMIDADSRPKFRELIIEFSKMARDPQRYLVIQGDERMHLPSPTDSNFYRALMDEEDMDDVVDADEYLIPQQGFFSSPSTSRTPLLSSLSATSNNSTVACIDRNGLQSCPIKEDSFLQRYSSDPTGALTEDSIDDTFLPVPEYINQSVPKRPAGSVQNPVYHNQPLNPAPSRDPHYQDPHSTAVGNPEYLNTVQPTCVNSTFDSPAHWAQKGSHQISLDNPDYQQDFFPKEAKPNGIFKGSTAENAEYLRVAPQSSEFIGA

For the molecule `COc1cc(O)c2c(=O)n(-c3ccccc3)ccc2c1`, in the experiment with A549, half-maximal inhibition (IC50) required 27.9 µM.
For `COc1cc2c(c(OC)c1)C(=O)N(c1cccc(C(=O)N3CCCCC3)c1)CC2`, the IC50 in the experiment with A-431 stood at 10.8 µM; in the experiment with A549, 23.4 µM; in experiment [1] it was 1.23 µM.
Regarding `COc1cc(OC)c2c(=O)n(-c3cccc(C(F)(F)F)c3)ccc2c1`, the IC50 was determined as 14.8 µM with A-431 and 23.3 µM in the experiment with A549.
`COc1cc(O)c2c(=O)n(Cc3ccccc3)ccc2c1` had an IC50 with A-431 of 8.29 µM.
Take `C#Cc1cccc(-n2ccc3cc(OC)cc(OC)c3c2=O)c1`: the IC50 in the experiment with A-431 amounted to 7.13 µM; with A549, 25.2 µM; in experiment [1], 3.51 µM.
Turning to `COc1cc(O)c2c(c1)CCN(c1cccc(C(=O)N3CCCCC3)c1)C2=O`, the IC50 with A-431 stood at 5.32 µM; with A549 it was 13.2 µM; in experiment [1] it was 1.18 µM.
As to `COc1cc(OC)c2c(=O)n(Cc3ccccc3)ccc2c1`, half-maximal inhibition with A-431 (IC50) was put at 3.88 µM.
Consider `C=CC(=O)Nc1c(OC)cc(O)c2c(=O)n(-c3cccc(C(=O)N4CCCCC4)c3)ccc12`, for which the half-inhibitory concentration (IC50) with A-431 was determined as 5.3 µM; in the experiment with A549, 14.7 µM.
As to `COc1cc(O)c2c(=O)n(-c3cccc(C(=O)N4CCCCC4)c3)ccc2c1`, the values for the IC50 (in the experiment on A-431; in the experiment with A549; in experiment [1]) were 2.25 µM, 14.2 µM and 1.38 µM, respectively.
With `COc1cc(OC)c2c(=O)n(-c3ccc(F)c(Cl)c3)ccc2c1`, the IC50 turned out to be 3.95 µM in the experiment with A-431, 17.8 µM in the experiment with A549 and 5.49 µM in experiment [1].
With `COc1cc(OC)c2c(=O)n(-c3ccccc3)ccc2c1`, the IC50 in the experiment with A-431 was found to be 5.35 µM; in the experiment on A549, 44.5 µM.
For `COc1cc(OC)c2c(=O)n(-c3cccc(F)c3)ccc2c1`, the values for the IC50 in the experiment on A-431 and with A549 were 4.17 µM and 15.2 µM, respectively.
Turning to `C=CC(=O)Nc1c(OC)cc(OC)c2c(=O)n(-c3cccc(C(=O)N4CCCCC4)c3)ccc12`, in the experiment on A549, the IC50 was 14.7 µM.
For the molecule `COc1cc(OC)c2c(=O)n(-c3cccc(C(=O)N4CCCCC4)c3)ccc2c1`, the IC50 is 15.3 µM with A-431, 18.6 µM in the experiment on A549 and 2.12 µM in experiment [1].
Consider `COc1cc(OC)c2c(=O)n(-c3cccc(C(N)=O)c3)ccc2c1`, for which the IC50 is 28.2 µM in the experiment with A-431 and 31.3 µM with A549.
Regarding `C#Cc1cccc(-n2ccc3cc(OC)cc(O)c3c2=O)c1`, the figures for the IC50 (in the experiment on A-431; with A549; in experiment [1]) were 4.44 µM, 15.9 µM and 3.06 µM, respectively.
In the case of `COc1cc(O)c2c(=O)n(-c3cccc(C(=O)N4CCCCC4)c3)ccc2c1NC(=O)Nc1ccc(C(=O)N2CCN(C)CC2)cc1`, the IC50 was 19.5 µM in the experiment on A-431 and greater than 100 µM in the experiment on A549.
As for `COc1cc(O)c2c(=O)n(-c3cccc(C(=O)N4CCCCC4)c3)ccc2c1NC(=O)CCN1CCOCC1`, the IC50 is 11.4 µM with A-431 and 13.1 µM in the experiment on A549.
Regarding `COc1cc(O)c2c(=O)n(-c3cccc(C(N)=O)c3)ccc2c1`, the half-inhibitory concentration (IC50) in the experiment on A-431 was 15.2 µM; with A549 it was 24.8 µM.
`COc1cc(OC)c2c(=O)n(-c3ccc(F)c(F)c3)ccc2c1` had an IC50 with A-431 of 3.79 µM.

The term IC50 denotes the midpoint of a concentration-inhibition curve. Read a high IC50 as a need for much substance.
